From PubChem BioAssay
CYP2C19 act – human CYP2C19 activators, primary screen, biochemical, luminescence; recombinant CYP2C19, luciferin-H EGE luminescence; hits give high values; 0 = fully inhibited enzyme, 1 = untreated enzyme; Cytochrome P450 2C19 (Homo sapiens), P33261; activation factor at 5 µM; 96,000 tested, under 10 active;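 active = activation factor of at least 2 at 5 µM in the primary screen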;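 also: 0 = wells with 2.5 mM tranylcypromine and 1 = vehicle-only wells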
Target sequence (P33261 whole entry, looked up): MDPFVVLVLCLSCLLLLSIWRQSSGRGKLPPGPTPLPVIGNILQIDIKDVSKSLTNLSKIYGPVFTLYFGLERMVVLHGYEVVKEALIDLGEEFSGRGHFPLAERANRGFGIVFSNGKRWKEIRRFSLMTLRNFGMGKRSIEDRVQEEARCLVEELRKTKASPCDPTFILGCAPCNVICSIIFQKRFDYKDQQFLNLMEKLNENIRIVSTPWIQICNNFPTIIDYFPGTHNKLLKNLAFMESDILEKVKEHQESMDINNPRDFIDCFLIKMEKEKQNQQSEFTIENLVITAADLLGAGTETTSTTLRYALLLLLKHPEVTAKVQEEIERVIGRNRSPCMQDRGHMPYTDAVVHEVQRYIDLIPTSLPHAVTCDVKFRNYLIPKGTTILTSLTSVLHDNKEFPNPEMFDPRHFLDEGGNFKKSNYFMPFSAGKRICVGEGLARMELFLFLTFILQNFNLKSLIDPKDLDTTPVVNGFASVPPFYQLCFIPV
HIV Rev-RRE inh – HIV-1 Rev-RRE binding inhibitors, primary screen, biochemical, FRET, protein-RNA interaction | P05866 | Rev peptide-RRE RNA binding | inhibition, % at 8 µM | 97,000 compounds, 0.79% hits | AID 704, 2007;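 active = inhibition above the screen-wide mean plus 3 SD, cut at about 35% in these data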;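 also: 0% = median DMSO wells and 100% = median Neomycin B control wells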
Target sequence (P05866 whole entry, looked up): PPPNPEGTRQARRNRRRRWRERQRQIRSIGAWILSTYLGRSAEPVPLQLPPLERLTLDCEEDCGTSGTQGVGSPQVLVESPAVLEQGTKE
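Assay system: Labelled RRE RNA duplex and labelled Rev peptide | Times: 5 min preincubation and 15 min binding, 25 °C | Detection: FRET, ex 480 nm, em 540 and 671 nm | Evaluation: % inhibition of FRET ratio versus controls | Benchmarks: DMSO wells as 0% and neomycin B wells as 100% inhibition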
CYP2C9 inh – blockers of cytochrome P450 2C9 activity – biochemical, luminescence, ADME assay, primary screen | inhibition, % at 5 µM | P11712 | CYP2C9 Supersomes, luciferin-H conversion | 96,000 compounds, 20% hits | AID 777, 2007;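 active = blocking of liver enzyme CYP2C9 beyond about 50% at 5 µM, limit read from the data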
CYP2C9 activ – human CYP2C9 activators, primary screen, biochemical, luminescence. recombinant CYP2C9, luciferin-H conversion; hits give high values; factor 1 = untreated enzyme, 0 = blocked. Cytochrome P450 2C9 (Homo sapiens), P11712. 96,000 compounds, 1.4% hits. activation factor at 5 µM;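 active = activation factor of 2 or more for CYP2C9 at a 5 µM dose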;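 also: 0 = sulfaphenazole-blocked wells and 1 = vehicle-only wells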
Cav3 T inh – Cav3.2 calcium influx blockers – cell-based, Fluo-4 calcium fluorescence, FDSS, MLSMR library, primary screen; B-score at 10 µM; Voltage-dependent T-type calcium channel subunit alpha-1H (Homo sapiens), O95180; 100,000 compounds, 4% hits; Cav3.2-expressing cells; hits give low values;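 active = single-dose well whose peak fluorescence ratio is a statistical outlier from its plate by either plate-standardised score or position-corrected B-score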
CYP2C19 inh – blockers of cytochrome P450 2C19 activity – biochemical, luminescence, ADME assay, primary screen; P33261; CYP2C19 Supersomes, luciferin-H EGE luminescence, 30 min; inhibition, % at 5 µM; 96,000 compounds, 21% hits; AID 778, 2007;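 active = CYP2C19 inhibition above a set limit at 5 µM in the primary screen, cut at about 50% in these data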;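 also: plate controls were negative control wells for no effect and 2.5 mM tranylcypromine positive control for full effect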
* hit, by the source's call; [ ] = another dose, or the depositor's remark. Sampled rows, rich in hits. Any-hit rate of the full collection: about 27%.

Results for Cc1cccc(-c2nsc(SCC(=O)N3CCCC3)n2)c1 ?
CYP2C19 act: 0.5; HIV Rev-RRE inh: 5; CYP2C9 inh: -11; CYP2C9 activ: 1.1; Cav3 T inh: 0.069; CYP2C19 inh: 50*

Results for COc1ccc(S(=O)(=O)CCC(=O)N2CC(=O)N(CCc3ccccc3)C(=O)C2)cc1 ?
CYP2C19 act: 1.1; CYP2C9 inh: -12; CYP2C9 activ: 1.1; CYP2C19 inh: -12

Results for Cc1ccc2c(c1)NC(=O)CC(c1ccccc1)=N2 ?
HIV Rev-RRE inh: 1; Cav3 T inh: 0.036

What do the screens show for `CC1C/C(=C/c2cccn2C)C(=O)/C(=C/c2cccn2C)C1` (configuration not stated)?
CYP2C19 act: 1; HIV Rev-RRE inh: 136*[fluorescence artefact?]; CYP2C9 inh: 1; CYP2C9 activ: 1; Cav3 T inh: -14*; CYP2C19 inh: 4

Results for COc1ccc(CN2CCN(S(=O)(=O)c3ccccc3)CC2)c(OC)c1 ?
CYP2C19 act: 0.5; HIV Rev-RRE inh: 8; CYP2C9 inh: 60*; CYP2C9 activ: 0.4; Cav3 T inh: -0.021; CYP2C19 inh: 52*

Results for O=C(Cn1nc(C(=O)O)c2ccccc2c1=O)NCCC1=CCCCC1 ?
CYP2C19 act: 0.4; CYP2C9 inh: 23; CYP2C9 activ: 0.8; Cav3 T inh: 0.96; CYP2C19 inh: 58*

How did C=CCn1c(SCCC)nc(O)cc1=O do in these assays?
CYP2C19 act: 1.1; HIV Rev-RRE inh: 3; CYP2C9 inh: 2; CYP2C9 activ: 1; Cav3 T inh: 0.8; CYP2C19 inh: -7

What do the screens show for `O=C(COC(=O)Cc1cccs1)Nc1ccccc1`?
CYP2C19 act: 0.3; HIV Rev-RRE inh: 6; CYP2C9 inh: 29; CYP2C9 activ: 0.7; Cav3 T inh: 0.84; CYP2C19 inh: 69*

What do the screens show for `COc1ccccc1-c1cc(C(=O)NCCN2CCOCC2)no1`?
CYP2C19 act: 1; HIV Rev-RRE inh: 3; CYP2C9 inh: -123; CYP2C9 activ: 2.2*; Cav3 T inh: 0.019; CYP2C19 inh: -1

What do the screens show for `CCCCn1c(SCC(=O)N2CCN(c3ccccc3)CC2)nc2ccsc2c1=O`?
CYP2C19 act: 0.5; HIV Rev-RRE inh: 6; CYP2C9 inh: 88*; CYP2C9 activ: 0.1; Cav3 T inh: -2.7; CYP2C19 inh: 51*

Results for CCOC(=O)c1c(N)n(CC(C)NC(=O)C2CC2)c2nc3ccccc3nc12 (configuration not stated) ?
CYP2C19 act: 0.9; HIV Rev-RRE inh: 4; CYP2C9 inh: -6; CYP2C9 activ: 1.1; Cav3 T inh: -0.79; CYP2C19 inh: 8

What do the screens show for `O=C(Cn1cnc2ccccc2c1=O)NCCC(=O)Nc1ccc2c(c1)OCCO2`?
CYP2C19 act: 0.9; HIV Rev-RRE inh: 1; CYP2C9 inh: 51*; CYP2C9 activ: 0.5; Cav3 T inh: -0.17; CYP2C19 inh: 14

How did CCCCNC(=O)CSc1nc2ccccc2c(=O)n1C1CCCC1 do in these assays?
CYP2C19 act: 0.7; HIV Rev-RRE inh: 13; CYP2C9 inh: 56*; CYP2C9 activ: 0.4; Cav3 T inh: -2; CYP2C19 inh: 26

What do the screens show for `CCC(Oc1ccccc1)C(=O)N1CCC(C(N)=O)CC1` (configuration not stated)?
CYP2C19 act: 1; HIV Rev-RRE inh: 11; CYP2C9 inh: 0; CYP2C9 activ: 1; Cav3 T inh: -0.26; CYP2C19 inh: -1

Results for O=C(Nc1ccc2c(c1)OCO2)c1ccc(Br)o1 ?
CYP2C19 act: 0.1; HIV Rev-RRE inh: 0; CYP2C9 inh: 60*; CYP2C9 activ: 0.4; Cav3 T inh: -0.84; CYP2C19 inh: 85*

Results for CC(=O)c1cccc(Nc2nc(-c3cccc([N+](=O)[O-])c3)cs2)c1 ?
CYP2C19 act: 0.7; HIV Rev-RRE inh: 7; CYP2C9 inh: 57*; CYP2C9 activ: 0.4; Cav3 T inh: 0.016; CYP2C19 inh: 32

What do the screens show for `O=C(/C=C/Nc1ccccc1)c1ccccc1`?
CYP2C19 act: 0.5; HIV Rev-RRE inh: -2; CYP2C9 inh: 34; CYP2C9 activ: 0.7; CYP2C19 inh: 55*

How did CC(=O)Nc1sc2c(c1C(N)=O)CCCC2 do in these assays?
CYP2C19 act: 0.9; HIV Rev-RRE inh: 7; CYP2C9 inh: 7; CYP2C9 activ: 0.9; Cav3 T inh: -0.0072; CYP2C19 inh: 8

How did Cc1ccc(-c2noc(CCC(=O)Nc3ccc4c(c3)OCO4)n2)cc1 do in these assays?
CYP2C19 act: 0.8; HIV Rev-RRE inh: -2; CYP2C9 inh: 33; CYP2C9 activ: 0.7; Cav3 T inh: 0.035; CYP2C19 inh: 16

Results for C#CCNC(=O)C1=C[C@H](c2ccc(C(F)(F)F)cc2)C[C@H](OCCCCO)O1 ?
Cav3 T inh: -0.15

What do the screens show for `CCOC(=O)N1CCN(C(=O)c2nc3ccccc3s2)CC1`?
CYP2C19 act: 0.8; HIV Rev-RRE inh: 4; CYP2C9 inh: 4; CYP2C9 activ: 1; Cav3 T inh: -0.5; CYP2C19 inh: 16

How did Cc1cccc(COCC(Cc2ccccc2)N2CCN(C(=O)c3cc(Cl)cc(Cl)c3)CCC2=O)c1 (configuration not stated) do in these assays?
Cav3 T inh: -3.4*

What do the screens show for `O=C1CCC(C(=O)Nc2cccc3ccccc23)N1` (configuration not stated)?
CYP2C19 act: 1; HIV Rev-RRE inh: 5; CYP2C9 inh: -11; CYP2C9 activ: 1.1; CYP2C19 inh: 3

Results for CC(C)c1nc(NCCN2CCOCC2)c(C#N)c2c1COC(C)(C)C2 ?
CYP2C19 act: 0.9; HIV Rev-RRE inh: 3; CYP2C9 inh: 45; CYP2C9 activ: 0.5; Cav3 T inh: 0.38; CYP2C19 inh: 15

What do the screens show for `CC(C)(C)NC(=O)CSc1nnc(Cc2ccc3c(c2)OCO3)n1C1CCCCC1`?
CYP2C19 act: 0.9; HIV Rev-RRE inh: 3; CYP2C9 inh: 10; CYP2C9 activ: 0.9; Cav3 T inh: 1.1; CYP2C19 inh: 9

How did CCOc1cc(C)c(Cl)cc1S(=O)(=O)NCc1ccco1 do in these assays?
CYP2C19 act: 0.8; HIV Rev-RRE inh: 1; CYP2C9 inh: -103; CYP2C9 activ: 2*; Cav3 T inh: -2; CYP2C19 inh: 16

Results for CCCCN1CC(C(=O)NC2CCCCC2)CC1=O (configuration not stated) ?
CYP2C19 act: 1.1; HIV Rev-RRE inh: 6; CYP2C9 inh: -20; CYP2C9 activ: 1.2; Cav3 T inh: 1.2; CYP2C19 inh: -13

What do the screens show for `O=C(Nc1cnn(Cc2ccc(Cl)cc2)c1)c1cnccn1`?
CYP2C19 act: 0.6; HIV Rev-RRE inh: 7; CYP2C9 inh: 62*; CYP2C9 activ: 0.4; Cav3 T inh: -1; CYP2C19 inh: 42

What do the screens show for `Cn1cnnc1SCC(=O)N1CCc2ccccc21`?
CYP2C19 act: 1; HIV Rev-RRE inh: 5; CYP2C9 inh: -14; CYP2C9 activ: 1.1; Cav3 T inh: -0.033; CYP2C19 inh: -2
